Laboratory results from ChEMBL document CHEMBL3046000, “Design and synthesis of 1-(benzothiazol-5-yl)-1H-1,2,4-triazol-5-ones as protoporphyrinogen oxidase inhibitors” (Bioorg Med Chem, 2013).

Experiments:
[1] = test system: Sonchus asper; experiment: Post-emergence herbicidal activity against Sonchus asper assessed as plant growth inhibition at 75 g ai/ha; assay type: functional; settings: read-out: GI
Procedure, shortened: (§1)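 Compounds formulated as 100 g/L emulsifiable concentrates in DMF with Tween-80 as emulsifier, then diluted with water. Sprayed post-emergence onto pot-grown plants in a greenhouse, with broadleaf weeds at the 2-leaf stage and grasses at the 1-leaf stage. Clay soil with 1.6% organic matter and CEC 12.1 […]; relative humidity about 50%. Rate (g ai/ha) = active ingredient ÷ pot surface area. Untreated and DMF + Tween-80 solvent controls.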

[2] = test system: Solanum nigrum; experiment: Post-emergence herbicidal activity against Solanum nigrum (black nightshade) assessed as plant growth inhibition at 75 g ai/ha; assay type: functional; settings: read-out: GI; procedure, shortened: as §1
[3] = test system: Cerastium arvense; experiment: Post-emergence herbicidal activity against Cerastium arvense assessed as plant growth inhibition at 75 g ai/ha; assay type: functional; settings: read-out: GI; procedure, shortened: as §1
[4] = test system: Setaria faberi; experiment: Post-emergence herbicidal activity against Setaria faberi (Giant Foxtail) seedlings assessed as plant growth inhibition at 37.5 g ai/ha measured 15 days after compound treatment under greenhouse conditions; assay type: functional; settings: 360 h, read-out: GI
[5] = Phytotoxicity against four-leaf stage Zea mays cv. Anjou (maize) plants assessed as plant growth inhibition at 150 g ai/ha applied through spraying measured 30 days after compound treatment under greenhouse conditions; assay type: organism-based; settings: in vivo, read-out: GI
[6] = Phytotoxicity against 4-leaf stage Glycine max (soybean) plants assessed as plant growth inhibition at 150 g ai/ha applied through spraying measured 30 days after compound treatment under greenhouse conditions; assay type: organism-based; settings: in vivo, read-out: GI
[7] = test system: Amaranthus retroflexus; experiment: Post emergence herbicidal activity against Amaranthus retroflexus seedlings assessed as plant growth inhibition at 150 g ai/ha measured 15 days after compound treatment under greenhouse conditions; assay type: functional; settings: 360 h, read-out: GI
[8] = test system: Symphyotrichum subulatum; experiment: Post-emergence herbicidal activity against Symphyotrichum subulatum assessed as plant growth inhibition at 75 g ai/ha; assay type: functional; settings: read-out: GI; procedure, shortened: as §1
[9] = Phytotoxicity against four-leaf stage Brassica napus (oilseed rape) plants assessed as plant growth inhibition at 150 g ai/ha applied through spraying measured 30 days after compound treatment under greenhouse conditions; assay type: organism-based; settings: in vivo, read-out: GI
[10] = test system: Veronica polita; experiment: Post-emergence herbicidal activity against Veronica polita assessed as plant growth inhibition at 75 g ai/ha; assay type: functional; settings: read-out: GI; procedure, shortened: as §1
[11] = test system: Amaranthus spinosus; experiment: Post-emergence herbicidal activity against Amaranthus spinosus assessed as plant growth inhibition at 75 g ai/ha; assay type: functional; settings: read-out: GI; procedure, shortened: as §1
[12] = test system: Ammannia baccifera; experiment: Post-emergence herbicidal activity against Ammannia baccifera assessed as plant growth inhibition at 75 g ai/ha; assay type: functional; settings: read-out: GI; procedure, shortened: as §1
[13] = test system: Chenopodium album; experiment: Post-emergence herbicidal activity against Chenopodium album seedlings assessed as plant growth inhibition at 37.5 g ai/ha measured 15 days after compound treatment under greenhouse conditions; assay type: functional; settings: 360 h, read-out: GI
[14] = test system: Alkekengi officinarum; experiment: Post-emergence herbicidal activity against Physalis alkekengi assessed as plant growth inhibition at 75 g ai/ha; assay type: functional; settings: read-out: GI; procedure, shortened: as §1
[15] = test system: Capsella bursa-pastoris; experiment: Post-emergence herbicidal activity against Capsella bursa-pastoris assessed as plant growth inhibition at 75 g ai/ha; assay type: functional; settings: read-out: GI; procedure, shortened: as §1
[16] = test system: Ludwigia prostrata; experiment: Post-emergence herbicidal activity against Ludwigia prostrata assessed as plant growth inhibition at 75 g ai/ha; assay type: functional; settings: read-out: GI; procedure, shortened: as §1
[17] = test system: Echinochloa crus-galli; experiment: Post emergence herbicidal activity against Echinochloa crus-galli (barnyard grass) seedlings assessed as plant growth inhibition at 75 g ai/ha measured 15 days after compound treatment under greenhouse conditions; assay type: functional; settings: 360 h, read-out: GI
[18] = test system: Myosoton aquaticum; experiment: Post-emergence herbicidal activity against Myosoton aquaticum assessed as plant growth inhibition at 75 g ai/ha; assay type: functional; settings: read-out: GI; procedure, shortened: as §1
[19] = test system: Setaria faberi; experiment: Post-emergence herbicidal activity against Setaria faberi (Giant Foxtail) seedlings assessed as plant growth inhibition at 150 g ai/ha measured 15 days after compound treatment under greenhouse conditions; assay type: functional; settings: 360 h, read-out: GI
[20] = Phytotoxicity against 4-leaf stage Triticum aestivum (wheat) plants assessed as plant growth inhibition at 150 g ai/ha applied through spraying measured 30 days after compound treatment under greenhouse conditions; assay type: organism-based; settings: in vivo, read-out: GI
[21] = test system: Digitaria sanguinalis; experiment: Post-emergence herbicidal activity against Digitaria sanguinalis (hairy crabgrass) seedlings assessed as plant growth inhibition at 37.5 g ai/ha measured 15 days after compound treatment under greenhouse conditions; assay type: functional; settings: 360 h, read-out: GI
[22] = Phytotoxicity against four-leaf stage Oryza sativa (rice) plants assessed as plant growth inhibition at 150 g ai/ha applied through spraying measured 30 days after compound treatment under greenhouse conditions; assay type: organism-based; settings: in vivo, read-out: GI
[23] = test system: Brassica juncea; experiment: Post-emergence herbicidal activity against Brassica juncea seedlings assessed as plant growth inhibition at 75 g ai/ha measured 15 days after compound treatment under greenhouse conditions; assay type: functional; settings: 360 h, read-out: GI
[24] = test system: Brassica juncea; experiment: Post-emergence herbicidal activity against Brassica juncea seedlings assessed as plant growth inhibition at 150 g ai/ha measured 15 days after compound treatment under greenhouse conditions; assay type: functional; settings: 360 h, read-out: GI
[25] = test system: Phytolacca acinosa; experiment: Post-emergence herbicidal activity against Raddix phytolaccae assessed as plant growth inhibition at 75 g ai/ha; assay type: functional; settings: read-out: GI; procedure, shortened: as §1
[26] = test system: Amaranthus retroflexus; experiment: Post emergence herbicidal activity against Amaranthus retroflexus seedlings assessed as plant growth inhibition at 37.5 g ai/ha measured 15 days after compound treatment under greenhouse conditions; assay type: functional; settings: 360 h, read-out: GI
[27] = test system: Echinochloa crus-galli; experiment: Post emergence herbicidal activity against Echinochloa crus-galli (barnyard grass) seedlings assessed as plant growth inhibition at 37.5 g ai/ha measured 15 days after compound treatment under greenhouse conditions; assay type: functional; settings: 360 h, read-out: GI
[28] = test system: Digitaria sanguinalis; experiment: Post-emergence herbicidal activity against Digitaria sanguinalis (hairy crabgrass) seedlings assessed as plant growth inhibition at 75 g ai/ha measured 15 days after compound treatment under greenhouse conditions; assay type: functional; settings: 360 h, read-out: GI
[29] = molecular target: T1, Protoporphyrinogen oxidase, chloroplastic (Nicotiana tabacum, UniProt O24163); experiment: Inhibition of Nicotiana tabacum (tobacco) recombinant PPO assessed as protoporphyrin IX formation at room temperature by fluorimetric assay
T1 sequence (O24163 whole entry): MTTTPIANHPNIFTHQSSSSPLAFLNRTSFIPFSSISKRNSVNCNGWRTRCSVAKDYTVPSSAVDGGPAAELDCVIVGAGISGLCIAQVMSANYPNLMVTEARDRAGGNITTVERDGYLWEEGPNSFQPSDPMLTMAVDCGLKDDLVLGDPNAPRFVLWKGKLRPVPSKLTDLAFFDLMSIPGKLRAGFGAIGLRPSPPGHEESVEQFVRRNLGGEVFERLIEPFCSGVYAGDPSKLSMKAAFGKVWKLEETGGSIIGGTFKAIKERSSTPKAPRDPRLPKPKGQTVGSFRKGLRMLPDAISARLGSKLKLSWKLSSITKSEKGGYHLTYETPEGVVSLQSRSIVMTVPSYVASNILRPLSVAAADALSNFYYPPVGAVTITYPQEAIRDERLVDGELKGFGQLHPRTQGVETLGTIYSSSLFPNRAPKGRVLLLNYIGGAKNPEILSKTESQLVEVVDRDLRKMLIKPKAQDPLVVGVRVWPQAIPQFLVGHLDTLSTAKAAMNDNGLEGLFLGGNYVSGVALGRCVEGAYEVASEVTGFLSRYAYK

[30] = Phytotoxicity against four-leaf stage Gossypium hirsutum (cotton) plants assessed as plant growth inhibition at 150 g ai/ha applied through spraying measured 30 days after compound treatment under greenhouse conditions; assay type: organism-based; settings: in vivo, read-out: GI
[31] = test system: Brassica juncea; experiment: Post-emergence herbicidal activity against Brassica juncea seedlings assessed as plant growth inhibition at 37.5 g ai/ha measured 15 days after compound treatment under greenhouse conditions; assay type: functional; settings: 360 h, read-out: GI
[32] = Phytotoxicity against 4-leaf stage Glycine max (soybean) plants assessed as plant growth inhibition at 75 g ai/ha applied through spraying measured 30 days after compound treatment under greenhouse conditions; assay type: organism-based; settings: in vivo, read-out: GI
[33] = test system: Amaranthus retroflexus; experiment: Post emergence herbicidal activity against Amaranthus retroflexus seedlings assessed as plant growth inhibition at 75 g ai/ha measured 15 days after compound treatment under greenhouse conditions; assay type: functional; settings: 360 h, read-out: GI
[34] = test system: Commelina communis; experiment: Post-emergence herbicidal activity against Commelina communis (Asiatic dayflower) assessed as plant growth inhibition at 75 g ai/ha; assay type: functional; settings: read-out: GI; procedure, shortened: as §1
[35] = test system: Chenopodium album; experiment: Post-emergence herbicidal activity against Chenopodium album seedlings assessed as plant growth inhibition at 75 g ai/ha measured 15 days after compound treatment under greenhouse conditions; assay type: functional; settings: 360 h, read-out: GI
[36] = test system: Senna tora; experiment: Post-emergence herbicidal activity against Senna tora assessed as plant growth inhibition at 75 g ai/ha; assay type: functional; settings: read-out: GI; procedure, shortened: as §1
[37] = test system: Echinochloa crus-galli; experiment: Post emergence herbicidal activity against Echinochloa crus-galli (barnyard grass) seedlings assessed as plant growth inhibition at 150 g ai/ha measured 15 days after compound treatment under greenhouse conditions; assay type: functional; settings: 360 h, read-out: GI
[38] = test system: Chenopodium album; experiment: Post-emergence herbicidal activity against Chenopodium album seedlings assessed as plant growth inhibition at 150 g ai/ha measured 15 days after compound treatment under greenhouse conditions; assay type: functional; settings: 360 h, read-out: GI
[39] = test system: Eleusine indica; experiment: Post-emergence herbicidal activity against Eleusine indica assessed as plant growth inhibition at 75 g ai/ha; assay type: functional; settings: read-out: GI; procedure, shortened: as §1
[40] = test system: Digitaria sanguinalis; experiment: Post-emergence herbicidal activity against Digitaria sanguinalis (hairy crabgrass) seedlings assessed as plant growth inhibition at 150 g ai/ha measured 15 days after compound treatment under greenhouse conditions; assay type: functional; settings: 360 h, read-out: GI
[41] = test system: Boehmeria nivea; experiment: Post-emergence herbicidal activity against Boehmeria nivea assessed as plant growth inhibition at 75 g ai/ha; assay type: functional; settings: read-out: GI; procedure, shortened: as §1
[42] = test system: Setaria faberi; experiment: Post-emergence herbicidal activity against Setaria faberi (Giant Foxtail) seedlings assessed as plant growth inhibition at 75 g ai/ha measured 15 days after compound treatment under greenhouse conditions; assay type: functional; settings: 360 h, read-out: GI
[43] = test system: Polygonum humifusum; experiment: Post-emergence herbicidal activity against Polygonum humifusum assessed as plant growth inhibition at 75 g ai/ha; assay type: functional; settings: read-out: GI; procedure, shortened: as §1

- Ki [29]: 240 nM
SMILES: CCOC(=O)C(C)Sc1nc2cc(-n3nc(C)n(C(F)F)c3=O)c(F)cc2s1 (stereo not drawn)
- inhibition of growth at 75 g/ha [1]: 100%
- inhibition of growth at 75 g/ha [2]: 100%
- inhibition of growth at 75 g/ha [3]: 100%
- inhibition of growth at 37.5 g/ha [4]: ≥ 90%
- inhibition at 720 h [5]: 30%
- inhibition at 720 h [6]: 0%
- inhibition of growth at 150 g/ha [7]: ≥ 90%
- inhibition of growth at 75 g/ha [8]: 100%
- inhibition at 720 h [9]: 100%
- inhibition of growth at 75 g/ha [10]: 100%
- inhibition of growth at 75 g/ha [11]: 100%
- inhibition of growth at 75 g/ha [12]: > 90%
- inhibition of growth at 37.5 g/ha [13]: 60%
- inhibition of growth at 75 g/ha [14]: > 90%
- inhibition of growth at 75 g/ha [15]: 100%
- inhibition of growth at 75 g/ha [16]: > 90%
- inhibition of growth at 75 g/ha [17]: 80%
- inhibition of growth at 75 g/ha [18]: > 90%
- inhibition of growth at 150 g/ha [19]: ≥ 90%
- inhibition at 720 h [20]: 80%
- inhibition of growth at 37.5 g/ha [21]: 80%
- inhibition at 720 h [22]: 50%
- inhibition of growth at 75 g/ha [23]: ≥ 90%
- inhibition of growth at 150 g/ha [24]: ≥ 90%
- inhibition of growth at 75 g/ha [25]: > 90%
- inhibition of growth at 37.5 g/ha [26]: 80%
- inhibition of growth at 37.5 g/ha [27]: 80%
- inhibition of growth at 75 g/ha [28]: 80%
- inhibition at 720 h [30]: 70%
- inhibition of growth at 37.5 g/ha [31]: ≥ 90%
- inhibition at 720 h [32]: 0%
- inhibition of growth at 75 g/ha [33]: 80%
- inhibition of growth at 75 g/ha [34]: > 90%
- inhibition of growth at 75 g/ha [35]: 60%
- inhibition of growth at 75 g/ha [36]: > 90%
- inhibition of growth at 150 g/ha [37]: ≥ 90%
- inhibition of growth at 150 g/ha [38]: ≥ 90%
- inhibition of growth at 75 g/ha [39]: 100%
- inhibition of growth at 150 g/ha [40]: ≥ 90%
- inhibition of growth at 75 g/ha [41]: 100%
- inhibition of growth at 75 g/ha [42]: ≥ 90%
- inhibition of growth at 75 g/ha [43]: 100%
